The source made the active and inactive calls. The calls are words filed in the database; no cut-off is given here.
Tests used:
[1] = target: T1, 5-hydroxytryptamine receptor 1A (Rattus norvegicus, UniProt P19327); test: Displacement of [3H]8-OH-DPAT from 5HT1A receptor in rat cerebral cortex after 15 mins by liquid scintillation counting; assay type: tissue-based
T1 sequence (P19327 whole entry): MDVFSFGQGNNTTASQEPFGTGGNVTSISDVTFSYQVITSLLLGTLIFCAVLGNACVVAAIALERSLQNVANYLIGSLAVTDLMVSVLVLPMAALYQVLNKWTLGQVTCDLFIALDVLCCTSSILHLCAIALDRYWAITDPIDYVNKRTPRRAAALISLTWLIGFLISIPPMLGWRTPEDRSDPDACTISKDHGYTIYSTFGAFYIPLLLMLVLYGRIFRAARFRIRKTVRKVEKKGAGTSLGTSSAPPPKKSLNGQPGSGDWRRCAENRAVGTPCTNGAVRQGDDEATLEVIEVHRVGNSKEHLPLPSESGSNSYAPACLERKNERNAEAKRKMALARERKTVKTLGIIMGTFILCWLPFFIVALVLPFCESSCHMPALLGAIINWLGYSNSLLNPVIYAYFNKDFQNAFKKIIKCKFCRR

[2] = target: D(2) dopamine receptor (Rattus norvegicus, UniProt P61169); test: Displacement of [3H]spiperone from dopamine D2 receptor in rat striatum membrane after 30 mins by liquid scintillation counting; assay type: cell membranes
Summary of the method: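 Rat striatum homogenised in 50 mM potassium phosphate pH 7.4 and spun twice at 20000 × g. Membranes (3 mg wet weight) incubated with 1 nM [3H]-spiperone and test agent in 0.5 ml for 30 min at 37 °C. Nonspecific binding with (+)butaclamol. GF/B filtration, two washes with ice-cold buffer, scintillation counting; Ki from ≥3 experiments, 10 concentrations in triplicate.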

[3] = target: 5-hydroxytryptamine receptor 2A (Rattus norvegicus, UniProt P14842); test: Displacement of [3H]ketanserin from 5HT2A receptor in rat cerebral cortex after 20 mins by liquid scintillation counting; assay type: tissue-based
Summary of the method: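 Rat cerebral cortex homogenised in 50 mM Tris-HCl pH 7.7, spun at 32000 × g, preincubated 10 min at 37 °C, resuspended in 50 volumes. Incubated with 0.6 nM [3H]-ketanserin and test agent (10^-10 to 10^-4 M) at 37 °C for 20 min; mianserin as displacer. GF/B filtration, scintillation counting; Ki from ≥3 experiments, 10 concentrations in triplicate.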

[4] = tested on: Mus musculus; test: Anxiolytic activity in Swiss albino mouse assessed as number of punished crossings at 20 mg/kg, ip. administered 30 mins before test measured for 60s by four plate test; assay type: functional
Summary of the method: (§1)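 Male Albino Swiss mice. Box with four metal floor plates separated by 4 mm gaps; 120 V between adjacent plates for 0.5 s delivered on crossing. Mice explored 15 s before testing. Agent (ip, 1% Tween 80) given 30 min before the test. Punished crossings counted; n = 10 mice per group, mean ± SEM.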

[5] = tested on: Mus musculus; test: Antidepressant activity in Swiss albino mouse assessed as reduction of immobility time at 30 mg/kg, ip administered 30 mins before test by forced swimming test; assay type: functional; details: route intraperitoneal
Summary of the method: (§2)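 Male Albino Swiss mice (24–28 g); agent suspended in 1% aqueous Tween 80, ip 10 ml/kg, 30 min before the test. Total immobility time scored over the last 4 min of a 6-min swim session. n = 8–10 mice per group; mean ± SEM, compared with vehicle.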

[6] = tested on: Mus musculus; test: Agonist activity at 5HT1A receptor in Swiss albino mouse assessed as decrease in rectal temperature at 5 mg/kg, ip after 30 mins; assay type: functional, organism-based; set-up: dose 5 mg/kg
Summary of the method: (§3)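 Male Albino Swiss mice (24–28 g), free food and water, room at 20 ± 1 °C; test agent suspended in 1% aqueous Tween 80, given ip at 10 ml/kg. Rectal temperature read with a thermometer at 30, 60, 90 and 120 min after dosing. Result expressed as Δt from basal temperature taken at the start; six to ten animals per group, each used once.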

[7] = tested on: Mus musculus; test: Agonist activity at 5HT1A receptor in Swiss albino mouse assessed as decrease in rectal temperature at 10 mg/kg, ip after 60 mins; assay type: functional, organism-based; set-up: dose 10 mg/kg; summary of the method: as §3
[8] = tested on: Mus musculus; test: Agonist activity at 5HT1A receptor in Swiss albino mouse assessed as decrease in rectal temperature at 5 mg/kg, ip after 120 mins; assay type: functional, organism-based; set-up: dose 5 mg/kg; summary of the method: as §3
[9] = tested on: Mus musculus; test: Agonist activity at 5HT1A receptor in Swiss albino mouse assessed as decrease in rectal temperature at 10 mg/kg, ip after 30 mins in presence of WAY 100635 administered 15 mins before drug challenge; assay type: functional, organism-based; set-up: dose 10 mg/kg
Summary of the method: (§4)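 Male Albino Swiss mice (24–28 g). WAY 100635 (0.1 mg/kg, sc, in distilled water) given 15 min before test agent (ip, suspended in 1% Tween 80, 10 ml/kg). Rectal temperature recorded 30 and 60 min after test agent injection. Expressed as Δt versus basal temperature at the start of the experiment.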

[10] = tested on: Mus musculus; test: Agonist activity at 5HT1A receptor in ip dosed Swiss albino mouse assessed as decrease in rectal temperature; assay type: functional, organism-based; summary of the method: as §3
[11] = tested on: Mus musculus; test: Anxiolytic activity in Swiss albino mouse assessed as number of punished crossings at 30 mg/kg, ip administered 30 mins before test measured for 60s by four plate test; assay type: functional; details: route intraperitoneal; summary of the method: as §1
[12] = tested on: Mus musculus; test: Agonist activity at 5HT1A receptor in Swiss albino mouse assessed as decrease in rectal temperature at 10 mg/kg, ip after 30 mins; assay type: functional, organism-based; set-up: dose 10 mg/kg; summary of the method: as §3
[13] = tested on: Mus musculus; test: Antidepressant activity in Swiss albino mouse assessed as reduction of immobility time at 20 mg/kg, ip administered 30 mins before test by forced swimming test; assay type: functional; details: route intraperitoneal; summary of the method: as §2
[14] = tested on: Mus musculus; test: Agonist activity at 5HT1A receptor in Swiss albino mouse assessed as decrease in rectal temperature at 10 mg/kg, ip after 120 mins; assay type: functional, organism-based; set-up: dose 10 mg/kg; summary of the method: as §3
[15] = tested on: Mus musculus; test: Agonist activity at 5HT1A receptor in Swiss albino mouse assessed as decrease in rectal temperature at 10 mg/kg, ip after 90 mins; assay type: functional, organism-based; set-up: dose 10 mg/kg; summary of the method: as §3
[16] = tested on: Mus musculus; test: Agonist activity at 5HT1A receptor in Swiss albino mouse assessed as decrease in rectal temperature at 10 mg/kg, ip after 60 mins in presence of WAY 100635 administered 15 mins before drug challenge; assay type: functional, organism-based; set-up: dose 10 mg/kg; summary of the method: as §4
[17] = tested on: Mus musculus; test: Agonist activity at 5HT1A receptor in Swiss albino mouse assessed as decrease in rectal temperature at 5 mg/kg, ip after 60 mins; assay type: functional, organism-based; set-up: dose 5 mg/kg; summary of the method: as §3
[18] = tested on: Mus musculus; test: Agonist activity at 5HT1A receptor in Swiss albino mouse assessed as decrease in rectal temperature at 5 mg/kg, ip after 90 mins; assay type: functional, organism-based; set-up: dose 5 mg/kg; summary of the method: as §3
[19] = tested on: Rattus norvegicus; test: Behavioral activity in Wistar rat assessed as induction of lower lip retraction at 10 to 20 mg/kg, ip; assay type: functional, organism-based
Summary of the method: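 Male Wistar rats (290–310 g); agent ip in 1% Tween 80 at 2 ml/kg. Rats housed singly in cages and scored 15, 30 and 45 min after dosing: 0 = lower incisors not visible, 0.5 = partly, 1 = fully visible. Maximum total score 3 per rat.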

[20] = tested on: Mus musculus; test: Antidepressant activity in Swiss albino mouse assessed as reduction of immobility time at 10 mg/kg, ip administered 30 mins before test by forced swimming test; assay type: functional; details: route intraperitoneal; summary of the method: as §2
[21] = tested on: Mus musculus; test: Sedative activity in Swiss albino mouse assessed as reduction on spontaneous locomotor activity at 30 mg/kg, ip administered 30 mins before test measured for 6 mins; assay type: ADME, organism-based; set-up: dose 30 mg/kg, route intraperitoneal; details: in vivo, 0.1 h
Summary of the method: (§5)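 Male Albino Swiss mice (24–28 g); agent ip in 1% Tween 80, 30 min before the test. Locomotor activity counted as number of crossings during 6-min and 30-min sessions. n = 8–10 mice per group; mean ± SEM versus vehicle.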

[22] = tested on: Mus musculus; test: Sedative activity in Swiss albino mouse assessed as reduction on spontaneous locomotor activity at 20 mg/kg, ip administered 30 mins before test measured for 30 mins; assay type: ADME, organism-based; set-up: dose 20 mg/kg, route intraperitoneal; details: in vivo, 0.5 h; summary of the method: as §5
[23] = tested on: Mus musculus; test: Sedative activity in Swiss albino mouse assessed as reduction on spontaneous locomotor activity at 20 mg/kg, ip administered 30 mins before test measured for 6 mins; assay type: ADME, organism-based; set-up: dose 20 mg/kg, route intraperitoneal; details: in vivo, 0.1 h; summary of the method: as §5
[24] = tested on: Mus musculus; test: Sedative activity in Swiss albino mouse assessed as reduction on spontaneous locomotor activity at 10 mg/kg, ip administered 30 mins before test measured for 30 mins; assay type: ADME, organism-based; set-up: dose 10 mg/kg, route intraperitoneal; details: in vivo, 0.5 h
[25] = tested on: Mus musculus; test: Sedative activity in Swiss albino mouse assessed as reduction on spontaneous locomotor activity at 30 mg/kg, ip administered 30 mins before test measured for 30 mins; assay type: ADME, organism-based; set-up: dose 30 mg/kg, route intraperitoneal; details: in vivo, 0.5 h; summary of the method: as §5
[26] = tested on: Mus musculus; test: Sedative activity in Swiss albino mouse assessed as reduction on spontaneous locomotor activity at 10 mg/kg, ip administered 30 mins before test measured for 6 mins; assay type: ADME, organism-based; set-up: dose 10 mg/kg, route intraperitoneal; details: in vivo, 0.1 h

Chain of 5-hydroxytryptamine receptor 2A (P14842 whole entry): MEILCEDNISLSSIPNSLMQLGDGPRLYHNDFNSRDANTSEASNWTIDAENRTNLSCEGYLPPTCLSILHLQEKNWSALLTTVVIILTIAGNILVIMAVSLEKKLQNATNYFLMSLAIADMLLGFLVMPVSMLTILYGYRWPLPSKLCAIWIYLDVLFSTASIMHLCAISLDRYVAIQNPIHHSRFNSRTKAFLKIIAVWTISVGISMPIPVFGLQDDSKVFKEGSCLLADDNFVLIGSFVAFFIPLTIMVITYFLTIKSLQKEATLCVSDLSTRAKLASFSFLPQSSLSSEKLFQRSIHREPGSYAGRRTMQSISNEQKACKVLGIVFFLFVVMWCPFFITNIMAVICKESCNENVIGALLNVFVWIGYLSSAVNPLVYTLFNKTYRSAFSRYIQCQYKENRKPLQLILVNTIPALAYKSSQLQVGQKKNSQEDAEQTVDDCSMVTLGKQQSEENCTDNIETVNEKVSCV
Chain of D(2) dopamine receptor (P61169 whole entry): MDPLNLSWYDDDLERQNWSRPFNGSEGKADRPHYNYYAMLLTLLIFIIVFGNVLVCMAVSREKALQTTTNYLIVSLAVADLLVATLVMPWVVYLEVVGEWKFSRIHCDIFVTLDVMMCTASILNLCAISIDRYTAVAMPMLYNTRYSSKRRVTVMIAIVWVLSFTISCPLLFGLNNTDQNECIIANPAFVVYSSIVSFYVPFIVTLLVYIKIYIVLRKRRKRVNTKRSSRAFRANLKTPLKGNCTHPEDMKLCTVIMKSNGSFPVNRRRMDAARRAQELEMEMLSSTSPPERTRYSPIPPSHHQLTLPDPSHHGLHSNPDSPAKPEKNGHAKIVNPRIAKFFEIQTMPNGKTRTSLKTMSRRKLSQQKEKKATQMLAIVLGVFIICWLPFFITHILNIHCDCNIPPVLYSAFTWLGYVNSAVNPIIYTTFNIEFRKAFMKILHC

Q: Which Ki [1] does the source give for `COc1ccccc1N1CCN(CCNC(=O)C2Cn3c(nc4c3c(=O)n(C)c(=O)n4C)N2)CC1` (configuration not stated) here?
A: The Ki was over 1000 nM.

Q: With `Cn1c(=O)c2c(nc3n2CC(C(=O)NCCN2CCN(c4ccccc4)CC2)N3)n(C)c1=O` (configuration not stated) as the molecule, how does the Ki [1] read?
A: The Ki was over 1000 nM.

Q: What does the source list for `Cc1cn2c3c(=O)n(C)c(=O)n(C)c3nc2n1CCCN1CCN(c2ccccc2)CC1`?
A: Ki [1]: 76.4 nM; Ki [2]: > 1000 nM; Ki [3]: > 1000 nM

Q: How did the Ki [3] turn out when `Cn1c(=O)c2c(nc3n(CCCN4CCN(c5cccc(Cl)c5)CC4)c(-c4ccccc4)cn23)n(C)c1=O` was run?
A: Its Ki is over 1000 nM.

Q: How did the Activity [4] turn out when `COc1ccccc1N1CCN(CCCn2c(-c3ccccc3)cn3c4c(=O)n(C)c(=O)n(C)c4nc23)CC1` was run?
A: Its Activity is 3.5.

Q: What about the Activity [5] of the same molecule?
A: The Activity was 172 s.

Q: What about the deltaT [6] of the same molecule?
A: Its deltaT is -0.7 °C.

Q: What about the deltaT [7] of the same molecule?
A: The deltaT was -0.6 °C.

Q: What about the deltaT [8] of the same molecule?
A: The deltaT was 0 °C.

Q: And the Ki [1]?
A: Its Ki is 5.6 nM.

Q: What about the deltaT [9] of the same molecule?
A: The deltaT was -0.9 °C.

Q: And the Activity [10]?
A: Its Activity is “Dose-dependent effect”.

Q: And the Activity [11]?
A: Its Activity is 3.2.

Q: What about the Ki [2] of the same molecule?
A: The Ki was 143 nM.

Q: And the deltaT [12]?
A: Its deltaT is -2 °C.

Q: What about the Ki [3] of the same molecule?
A: Its Ki is over 1000 nM.

Q: What about the Activity [13] of the same molecule?
A: Its Activity is 169.3 s.

Q: What about the deltaT [14] of the same molecule?
A: The deltaT was -0.5 °C.

Q: And the deltaT [15]?
A: The deltaT was -0.6 °C.

Q: `Cc1cn2c3c(=O)n(C)c(=O)n(C)c3nc2n1CCCN1CCN(c2cccc(Cl)c2)CC1` was tested. Which deltaT [16] did it give?
A: The deltaT was -0.5 °C.

Q: What about the deltaT [17] of the same molecule?
A: The deltaT was -0.4 °C.

Q: And the deltaT [6]?
A: The deltaT was -0.5 °C.

Q: What about the deltaT [7] of the same molecule?
A: Its deltaT is -0.7 °C.

Q: And the deltaT [8]?
A: The deltaT was -0.1 °C.

Q: And the deltaT [18]?
A: Its deltaT is -0.5 °C.

Q: What about the Ki [1] of the same molecule?
A: The Ki was 17.1 nM.

Q: And the deltaT [9]?
A: Its deltaT is -0.9 °C.

Q: What about the Activity [10] of the same molecule?
A: The Activity was “Dose-dependent effect”.

Q: What about the Activity [19] of the same molecule?
A: The Activity was “inactive”.

Q: What about the Ki [2] of the same molecule?
A: Its Ki is 767 nM.

Q: What about the deltaT [12] of the same molecule?
A: Its deltaT is -1 °C.

Q: And the Ki [3]?
A: Its Ki is 403 nM.

Q: What about the deltaT [14] of the same molecule?
A: Its deltaT is -0.1 °C.

Q: What about the deltaT [15] of the same molecule?
A: The deltaT was -0.8 °C.

Q: Which results are given for `CN(C)CCCN1c2ccccc2CCc2ccccc21` [IMIPRAMINE]?
A: Activity [20]: 149.1 s; Activity [21]: 300.9; Activity [22]: 625.3; Activity [5]: 76.4 s; Activity [23]: 314.9; Activity [24]: 876.8; Activity [25]: 602.3; Activity [26]: 338; Activity [13]: 107.8 s

Q: Which results are given for `COc1ccccc1N1CCN(CCCN2CCCn3c2nc2c3c(=O)n(C)c(=O)n2C)CC1`?
A: Ki [1]: 2.8 nM; Ki [3]: 486 nM
